Assay outcomes from PubChem.
This is a sample that favours compounds with a hit; in the whole collection about 2.9% have one here.
PglD inh = blocks C. jejuni PglD acetyltransferase activity; purified PglD enzyme, DTNB colorimetric CoA detection; AID 602405; 360,000 compounds, 0.098% hits; inhibition, % at 12.5 µM; in the data active = inhibition above about 16%, passing the limit was not always enough
Vif imaging = inhibitors of HIV Vif. HEK293T cells, Vif self-association by quenched fluorescence, imaging, 24 h. inhibition, % at 7.49 µM. 340,000 compounds, 0.35% hits; in the data active = inhibition above about 50%, passing the limit was not always enough
rRNA inh HTS = inhibitors of bacterial rRNA selective over humanized ribosomes; GFP signal change (wild-type ribosome), % (concentration not given with the values); AID 720706; E. coli WT GFP vs humanized-ribosome RFP mutants, fluorescence, 24 h; hits give low values; DMSO median 0, no signal -100; 350,000 compounds, 1.6% hits;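 active = significant combined selectivity score with lowered wild-type GFP, culture density cut under 30%, mutant RFP and density less affected; inactive = any of these conditions unmet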
Cneo AK release = Cryptococcus neoformans lysis via adenylate kinase release | 360,000 compounds, 0.2% hits | C. neoformans lysis, adenylate kinase release luminescence, 4 h; normalised: neutral wells 0, clomiphene wells 100 | lysis activity, % at 15 µM;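 active = mean lysis activity across replicates of at least 80%, whatever share of replicates individually reach that level; inactive = mean lysis activity below 80%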
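Test system: log-phase Cryptococcus neoformans yeast cells. Input: 5 × 10^6 yeast cells/mL. Medium: fresh YPD growth medium. Doses: single dose. Incubation: static 4 h at 37 °C with compound, 1 h detection. Measured by: luminescent adenylate kinase detection reagent. Read-out: signal increase indicating cell lysis. Benchmarks: Clomiphene.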
FGF22 binding = shifts melting point of recombinant human FGF22. AID 651658. 340,000 compounds, 1.5% hits. activity (Tm shift, normalised), % at 9.99 µM. recombinant FGF22 thermal shift, SYPRO orange fluorescence; percent of sucrose octasulfate shift, DMSO zero;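 active = mean Tm shift, scaled 0 neutral to 100 positive control, at about 1.3% or above, every replicate too, limit read from the data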
Target sequence (Q9HCT0 whole entry, looked up): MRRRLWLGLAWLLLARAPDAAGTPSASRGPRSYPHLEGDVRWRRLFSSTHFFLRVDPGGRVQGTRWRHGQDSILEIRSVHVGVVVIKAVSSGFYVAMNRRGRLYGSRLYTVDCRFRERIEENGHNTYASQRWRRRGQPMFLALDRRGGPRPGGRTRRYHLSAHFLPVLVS
PGC1a acetyl inh = modulators of PGC1a acetylation; AID 651687; 350,000 compounds, 0.17% hits; inhibition, % at 15.6 µM; U2OS PGC1a acetylation, AlphaScreen anti-acetyl-lysine; with virally co-expressed GCN5 acetyltransferase;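 active = every replicate shows inhibition of at least 40%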;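 also: 0% = neutral control wells and 100% = positive control wells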
The depositor's hits bear a star; / = not tested or not shown.

SMILES	PglD inh	Vif imaging	rRNA inh HTS	Cneo AK release	FGF22 binding	PGC1a acetyl inh
Cc1ccc(S(=O)(=O)N2CCN(Cc3ccco3)CC2)cc1C	4	-4	-6	1	0	-15
CC(CC(=O)O)CC(=O)Nc1cc(C(F)(F)F)cc(C(F)(F)F)c1 (configuration not stated)	/	11	7	/	0	9
CC(C)(C)N(Cc1ccccc1)C(=O)CN1C(=O)c2ccccc2S1(=O)=O	-1	-2	-24*	0	0	13
O=[N+]([O-])c1ccc(Sc2cccc[n+]2[O-])c2nonc12	/	77*	16	/	0	/
CCCC(=O)Nc1ccc2c(c1)OC[C@@H](C)N(C(=O)CC1CC1)C[C@@H](C)[C@H](OC)CN(C)C2=O	-2	/	0	3	0	-6
NC(=O)c1sc(=S)n2c1[nH]c(=O)c1sccc12	6	-1	4	5	47*	4
CSc1ccccc1NC(=O)COC(=O)Cc1cccs1	/	2	15	/	43*	12
CC(=O)N(C)C[C@H]1Oc2cc(C#Cc3ccccc3)ccc2S(=O)(=O)N([C@@H](C)CO)C[C@H]1C	0	/	-5	-4	0	-17
Cn1cc(/C=N/n2cnc3scc(-c4ccc(Cl)cc4)c3c2=O)c2ccccc21	1	54*	/	4	/	19
O=C(COc1ccc(S(=O)(=O)N2CCOCC2)cc1)NC1CCCC1	0	24	/	2	/	10
COc1ccc(-c2c[n+]3c(n2-c2ccccc2)CCCCC3)cc1	0	-1	-12	3	0	/
C[C@@H]1CN([C@H](C)CO)C(=O)Cc2cc(NC(=O)Nc3ccc(F)cc3)ccc2O[C@@H]1CN(C)C	0	/	2	-1	0	-8
NS(=O)(=O)c1ccc(CNC(=S)Nc2ccc(F)c(Cl)c2)cc1	/	-3	-28	/	43*	/
Cc1ccc(S(=O)(=O)NN2C(=O)/C(=C/c3cccs3)SC2=S)cc1	-10	-6	-34*	-4	0	-1
CCCNC(=O)N(C)C[C@H]1Oc2cc(-c3ccc(C)cc3)ccc2S(=O)(=O)N([C@@H](C)CO)C[C@H]1C	-2	/	-3	-1	0	-16
O=C(NCC(c1ccco1)N1CCCC1)c1ccc(S(=O)(=O)Nc2ccc(F)cc2)cc1 (configuration not stated)	1	-4	9	-5	0	7
COC(=O)c1cc(-c2cccs2)nn1-c1ccccc1	/	-1	-29*	/	0	-1
Cc1ccc(S(=O)(=O)N(C)C[C@H]2Oc3ccc(NC(=O)CCCCCC(=O)Nc4ccccc4N)cc3CC(=O)N([C@@H](C)CO)C[C@@H]2C)cc1	3	/	1	-1	0	10
O=C(COC(=O)CCCc1nc2ccccc2s1)NC(=O)NCc1ccco1	0	1	-19*	-2	42	/
Cc1noc2ncnc(Oc3ccc(Cl)cc3Cl)c12	/	5	7	/	44*	/
Cc1nn(Cc2ccc(C(=O)Nc3ccccc3F)cc2)c(C)c1Cl	3	-1	-24*	0	0	/
CO[C@H]1CN(C)C(=O)c2cc(NC(=O)c3ccc(F)cc3)ccc2OC[C@@H](C)N(C(=O)CN(C)C)C[C@@H]1C	/	/	1	/	/	4
Cc1ccc(Cn2cc(/C=N/NC(=O)Cc3nnc(NC(=O)c4ccc(C)cc4)s3)c3ccccc32)cc1	-2	8	7	0	43*	/
COc1cccc(C(=O)/C=C/Nc2ccc(S(=O)(=O)Nc3nc(C)cc(C)n3)cc2)c1	/	9	-21*	/	1	/
COc1ccccc1OCc1ccc(C(=O)Nc2cc(OC)c(OC)c(OC)c2)o1	0	-10	-22*	0	0	-11
SMILES	PglD inh	Vif imaging	rRNA inh HTS	Cneo AK release	FGF22 binding	PGC1a acetyl inh
Cc1cc(Oc2ccc(=O)n(C)n2)nc(SCc2ccccc2)n1	/	5	6	/	43*	/
CC(C)CN(CC(C)C)C(=O)c1cccc(S(=O)(=O)N2CCc3ccccc32)c1	/	-5	/	-1	44*	10
C[C@H]1CN([C@@H](C)CO)C(=O)c2cccc(NC(=O)Nc3ccc4c(c3)OCO4)c2O[C@H]1CN(C)CC1CCCCC1	0	/	2	3	-1	-1
CCCn1nnc(NC(=O)C(c2ccccc2)c2ccccc2)n1	-1	50*	/	-1	/	-11
COc1ccc2[nH]c(=O)c(CN(CC3CCCO3)C(=S)Nc3ccccc3)cc2c1 (configuration not stated)	/	-8	7	/	44*	/
Cc1ccc(S(=O)(=O)NC[C@@H]2CC[C@@H]3[C@@H](CN3Cc3ccccc3C(=O)O)O2)cc1	/	/	/	/	/	6
Cc1nc(C(=O)N2CCc3c([nH]c4ccccc34)C2c2ccccn2)cs1 (configuration not stated)	/	-7	-20*	/	0	18
C[C@@H]1CN([C@H](C)CO)C(=O)c2cc(NS(=O)(=O)c3ccc(F)cc3)ccc2O[C@@H](C)CCCCO[C@H]1CN(C)Cc1ccc(Cl)c(Cl)c1	0	/	1	32	-1	11
